We go through seven compounds from ChEMBL document CHEMBL1135438, “Synthesis and pharmacological characterization of novel analogues of the nicotinic acetylcholine receptor agonist (+/-)-UB-165” (J Med Chem, 2002).

The target of test [1] is Neuronal acetylcholine receptor subunit alpha-7 (Rattus norvegicus, UniProt Q05941). Nature of the test: Binding affinity at rat brain Nicotinic acetylcholine receptor alpha7.
A short description of test [2]: Compound was tested for its potency at Nicotinic acetylcholine receptor alpha3-beta4 relative to that of Nicotinic acetylcholine receptor alpha4-beta2.
The target of test [3] is T1, Neuronal acetylcholine receptor; alpha3/beta4 (Rattus norvegicus, UniProt P04757+P12392). Nature of the test: Activation potency at Nicotinic acetylcholine receptor alpha3beta4, expressed as concentration required to achieve a half maximal activation. Type of test: protein-complex assay. Summed up: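 Rat α3β4 nAChR stably expressed in L cells, induced 7–10 days with 1 μM dexamethasone; cells loaded with 5 μM fluo-3 (1 h, room temperature, dark). Agonist given in high-calcium buffer (75 mM CaCl2, pH 7.4), fluorescence followed 16 s.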

For test [4], the target named is T1, Neuronal acetylcholine receptor; alpha3/beta4. Nature of the test: Binding affinity at rat brain Nicotinic acetylcholine receptor alpha3-beta4.
The target in test [5] is Neuronal acetylcholine receptor; alpha4/beta2 (Rattus norvegicus, UniProt P09483+P12390). Nature of the test: Binding affinity at rat brain Nicotinic acetylcholine receptor alpha4-beta2. Summed up: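 Rat brain P2 membranes (250 μg protein) competed against 10 nM (–)-[3H]nicotine, 30 min room temperature then 1 h at 4 °C; filtration. Nonspecific binding with 1 mM (–)-nicotine.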

Test [6] addresses Neuronal acetylcholine receptor subunit alpha-7 (Rattus norvegicus) (UniProt Q05941). Nature of the test: Compound was tested for its potency at Nicotinic acetylcholine receptor alpha-7 relative to that of Nicotinic acetylcholine receptor alpha4-beta2.
A short description of test [7]: Ratio of Ki (binding affinity) relative to activation potency.

Sequence of Neuronal acetylcholine receptor; alpha4/beta2 (P09483 whole entry): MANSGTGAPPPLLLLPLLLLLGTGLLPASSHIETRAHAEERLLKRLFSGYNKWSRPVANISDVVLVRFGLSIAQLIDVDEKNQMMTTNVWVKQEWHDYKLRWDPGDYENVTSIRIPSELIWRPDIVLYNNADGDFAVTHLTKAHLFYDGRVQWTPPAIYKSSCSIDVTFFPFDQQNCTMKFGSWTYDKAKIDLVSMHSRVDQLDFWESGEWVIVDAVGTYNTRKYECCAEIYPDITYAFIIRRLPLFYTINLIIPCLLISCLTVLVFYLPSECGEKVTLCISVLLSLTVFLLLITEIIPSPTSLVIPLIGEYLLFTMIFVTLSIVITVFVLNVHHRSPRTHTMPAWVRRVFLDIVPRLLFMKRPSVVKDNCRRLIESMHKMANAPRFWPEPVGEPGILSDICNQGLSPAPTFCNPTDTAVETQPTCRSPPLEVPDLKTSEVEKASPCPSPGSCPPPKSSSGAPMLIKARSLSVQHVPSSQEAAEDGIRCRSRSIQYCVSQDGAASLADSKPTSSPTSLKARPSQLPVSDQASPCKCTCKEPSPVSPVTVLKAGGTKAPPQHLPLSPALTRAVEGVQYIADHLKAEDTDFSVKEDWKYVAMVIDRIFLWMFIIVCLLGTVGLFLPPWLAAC
Sequence of Neuronal acetylcholine receptor; alpha4/beta2 (P12390 whole entry): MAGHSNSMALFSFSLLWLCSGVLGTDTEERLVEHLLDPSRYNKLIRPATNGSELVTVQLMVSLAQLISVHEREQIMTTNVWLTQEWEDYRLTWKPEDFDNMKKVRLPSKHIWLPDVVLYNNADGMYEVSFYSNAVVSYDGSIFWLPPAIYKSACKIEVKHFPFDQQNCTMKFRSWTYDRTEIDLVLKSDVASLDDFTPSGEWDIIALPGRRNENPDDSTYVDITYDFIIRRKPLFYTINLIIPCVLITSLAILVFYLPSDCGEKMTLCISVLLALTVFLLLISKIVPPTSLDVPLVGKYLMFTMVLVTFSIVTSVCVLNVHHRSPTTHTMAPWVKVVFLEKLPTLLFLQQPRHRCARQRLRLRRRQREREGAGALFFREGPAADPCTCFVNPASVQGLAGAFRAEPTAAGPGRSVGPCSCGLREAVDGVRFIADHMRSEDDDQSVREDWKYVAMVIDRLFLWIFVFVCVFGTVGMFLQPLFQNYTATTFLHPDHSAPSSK
Sequence of Neuronal acetylcholine receptor subunit alpha-7 (Q05941 whole entry): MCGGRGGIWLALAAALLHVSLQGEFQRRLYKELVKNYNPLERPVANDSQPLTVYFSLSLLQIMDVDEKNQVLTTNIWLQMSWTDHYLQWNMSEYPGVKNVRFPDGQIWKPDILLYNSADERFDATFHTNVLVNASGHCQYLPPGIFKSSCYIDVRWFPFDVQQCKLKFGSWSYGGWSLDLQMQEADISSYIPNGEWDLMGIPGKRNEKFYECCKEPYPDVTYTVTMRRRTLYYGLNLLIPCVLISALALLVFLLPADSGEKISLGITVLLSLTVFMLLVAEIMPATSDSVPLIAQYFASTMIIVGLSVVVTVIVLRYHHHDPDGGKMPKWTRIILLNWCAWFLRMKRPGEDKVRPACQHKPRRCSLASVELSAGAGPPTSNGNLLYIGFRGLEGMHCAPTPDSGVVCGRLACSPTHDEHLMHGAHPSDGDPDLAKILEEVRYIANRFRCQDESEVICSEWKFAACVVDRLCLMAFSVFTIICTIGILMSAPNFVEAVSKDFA
Sequence of Neuronal acetylcholine receptor subunit alpha-7 (Rattus norvegicus) (Q05941 whole entry): as above
T1 sequence (P04757 whole entry): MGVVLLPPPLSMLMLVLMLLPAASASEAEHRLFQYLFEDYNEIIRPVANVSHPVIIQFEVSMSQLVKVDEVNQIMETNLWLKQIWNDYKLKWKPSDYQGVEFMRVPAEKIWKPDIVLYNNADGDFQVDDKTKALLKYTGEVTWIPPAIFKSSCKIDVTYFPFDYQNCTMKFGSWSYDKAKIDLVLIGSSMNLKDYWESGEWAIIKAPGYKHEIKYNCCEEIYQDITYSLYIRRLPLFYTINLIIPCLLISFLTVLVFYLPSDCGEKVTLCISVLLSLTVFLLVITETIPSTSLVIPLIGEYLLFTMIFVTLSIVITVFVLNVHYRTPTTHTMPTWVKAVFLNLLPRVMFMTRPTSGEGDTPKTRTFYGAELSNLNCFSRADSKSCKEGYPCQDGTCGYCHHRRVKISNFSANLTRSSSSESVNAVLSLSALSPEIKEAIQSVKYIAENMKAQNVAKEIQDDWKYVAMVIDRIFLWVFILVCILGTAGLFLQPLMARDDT
T1 sequence (P12392 whole entry): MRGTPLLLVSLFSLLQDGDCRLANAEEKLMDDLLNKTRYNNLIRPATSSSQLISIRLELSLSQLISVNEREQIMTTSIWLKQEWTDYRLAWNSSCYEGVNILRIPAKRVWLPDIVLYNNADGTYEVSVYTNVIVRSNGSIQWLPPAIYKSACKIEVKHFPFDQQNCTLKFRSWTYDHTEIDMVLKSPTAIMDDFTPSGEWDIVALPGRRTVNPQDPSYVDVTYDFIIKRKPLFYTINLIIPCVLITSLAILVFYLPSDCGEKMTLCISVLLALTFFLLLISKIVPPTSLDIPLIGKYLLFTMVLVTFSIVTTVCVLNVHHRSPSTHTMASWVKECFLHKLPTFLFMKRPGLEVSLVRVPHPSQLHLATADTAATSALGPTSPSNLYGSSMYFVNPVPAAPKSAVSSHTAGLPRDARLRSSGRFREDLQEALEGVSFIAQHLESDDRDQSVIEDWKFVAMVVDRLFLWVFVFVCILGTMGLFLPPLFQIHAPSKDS

Regarding `C1=C(c2ccncc2)C2CC[C@H](CC1)N2`, the Ki in test [1] is over 50000 nM; in test [4], 22000 nM; in test [5] it was 11000 nM. Moreover, in test [2], the Affinity ratio was 2. Besides, the EC50 in test [3] was over 100000 nM.

On to `C1=C(c2ccccn2)C2CC[C@H](CC1)N2`, for which the Ki was found to be 47500 nM in test [1] and 10500 nM in test [4]. Moreover, the Affinity ratio came out at 31 in test [6] and 6.8 in test [2]. The same compound displayed an EC50 in test [3] of over 100000 nM.

In turn, `Clc1ccc(C2=CCCC3CCC2N3)cn1` (racemic) gave a Ki in test [1] of 2760 nM.

As for `C1=C(c2cccnn2)C2CC[C@H](CC1)N2`, the figures for the Ki in test [1], in test [4] and in test [5] were 68.4 nM, 306 nM and 2.6 nM, respectively. Also, the Affinity ratio in test [6] was determined as 118; in test [2], 20. This compound displayed an EC50 in test [3] of 4190 nM. Moreover, the Ratio in test [7] worked out at 14.

For `C1=C(c2cnccn2)C2CC[C@H](CC1)N2`, the Ki in test [1] was found to be 5770 nM; in test [4] it was 2850 nM; in test [5], 58 nM. The Affinity ratio turned out to be 100 in test [6] and 49 in test [2]. For the same compound, the EC50 in test [3] was over 100000 nM.

In the case of `C1=C(c2cccnc2)C2CC[C@H](CC1)N2`, the Ki in test [1] came to 89 nM; in test [5], 0.43 nM.

On to `C1=C(c2cncnc2)C2CC[C@H](CC1)N2`, for which the values for the Ki in test [1], in test [4] and in test [5] were 1710 nM, 236 nM and 2.45 nM, respectively. Besides, the Affinity ratio was determined as 696 in test [6] and 96 in test [2]. This compound also yielded an EC50 in test [3] of 3890 nM. For the same compound, the Ratio in test [7] is 16.
